These results are taken from ChEMBL document CHEMBL3259739, “Synthesis and structure-activity relationship of trisubstituted thiazoles as Cdc7 kinase inhibitors” (Eur J Med Chem, 2014).

Test [1] has as its target CDC7/DBF4 (Cell division cycle 7-related protein kinase/Activator of S phase kinase) (Homo sapiens, UniProt O00311). Kind of test: Inhibition of Cdc7/Dbf4 (unknown origin)-mediated phosphorylation of MCM2 by protein-A luminescent proximity homogenous assay. The class given is protein-complex assay.
Test [2] addresses Serine/threonine-protein kinase pim-1 (Homo sapiens, UniProt P11309). Kind of test: Inhibition of PIM1 (unknown origin) at 1 uM relative to control. The note with it: values are per cent of control. A digest of the protocol: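 The supplementary panel puts Pim1 in the KinomeSCAN competitive binding format; compounds at 1 µM in duplicate; percent […] control.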
Test [3] has as its target Rho-associated protein kinase 2 (Homo sapiens) (UniProt O75116). The test can be described thus: Inhibition of ROCK2 (unknown origin) at 1 uM relative to control. The note with it: values are per cent of control. Put shortly: (§1)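 KinomeSCAN competitive binding panel of 100 kinases; compounds tested at 1 µM in duplicate; read-out is percent […] control.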
Test [4] has as its target T1, Mitogen-activated protein kinase kinase kinase 7 (Homo sapiens) (UniProt O43318).
T1 sequence (whole entry): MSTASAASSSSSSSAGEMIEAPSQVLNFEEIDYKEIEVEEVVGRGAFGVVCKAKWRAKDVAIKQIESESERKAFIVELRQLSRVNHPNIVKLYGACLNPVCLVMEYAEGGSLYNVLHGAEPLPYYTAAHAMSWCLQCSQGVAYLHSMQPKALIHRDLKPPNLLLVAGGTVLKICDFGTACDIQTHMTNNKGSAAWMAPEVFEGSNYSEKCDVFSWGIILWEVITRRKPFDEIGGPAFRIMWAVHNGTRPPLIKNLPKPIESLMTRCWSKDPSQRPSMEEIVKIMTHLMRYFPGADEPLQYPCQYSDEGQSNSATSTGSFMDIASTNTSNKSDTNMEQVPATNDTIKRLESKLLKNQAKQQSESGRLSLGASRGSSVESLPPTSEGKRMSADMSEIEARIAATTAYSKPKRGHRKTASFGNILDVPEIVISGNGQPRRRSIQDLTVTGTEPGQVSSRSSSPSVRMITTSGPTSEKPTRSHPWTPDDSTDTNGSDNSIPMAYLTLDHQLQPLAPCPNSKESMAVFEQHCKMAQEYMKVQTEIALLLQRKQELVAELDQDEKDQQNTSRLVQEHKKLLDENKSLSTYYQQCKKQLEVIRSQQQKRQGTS
Kind of test: Inhibition of TAK1 (unknown origin) at 1 uM relative to control. The note with it: values are per cent of control. A digest of the protocol: as §1

Test [5] deals with Tyrosine-protein kinase BTK (Homo sapiens) (UniProt Q06187). The test can be described thus: Inhibition of BTK (unknown origin) at 1 uM relative to control; values are per cent of control.
For test [6], the target named is Mast/stem cell growth factor receptor Kit (Homo sapiens) (UniProt P10721). The test can be described thus: Inhibition of KIT (unknown origin) at 1 uM relative to control; values are per cent of control.
Test [7] deals with Tyrosine-protein kinase Lyn (Homo sapiens) (UniProt P07948). The test can be described thus: Inhibition of LYN (unknown origin) at 1 uM relative to control; values are per cent of control.
Test [8] deals with Cyclin-dependent kinase 2 (Homo sapiens) (UniProt P24941). The test can be described thus: Inhibition of CDK2 (unknown origin) at 1 uM relative to control; values are per cent of control.
Test [9] addresses Dual specificity protein kinase CLK4 (Homo sapiens) (UniProt Q9HAZ1). Kind of test: Inhibition of CLK4 (unknown origin) at 1 uM relative to control; values are per cent of control.
Test [10] has as its target T2, Myotonin-protein kinase (Homo sapiens) (UniProt Q09013).
T2 sequence (whole entry): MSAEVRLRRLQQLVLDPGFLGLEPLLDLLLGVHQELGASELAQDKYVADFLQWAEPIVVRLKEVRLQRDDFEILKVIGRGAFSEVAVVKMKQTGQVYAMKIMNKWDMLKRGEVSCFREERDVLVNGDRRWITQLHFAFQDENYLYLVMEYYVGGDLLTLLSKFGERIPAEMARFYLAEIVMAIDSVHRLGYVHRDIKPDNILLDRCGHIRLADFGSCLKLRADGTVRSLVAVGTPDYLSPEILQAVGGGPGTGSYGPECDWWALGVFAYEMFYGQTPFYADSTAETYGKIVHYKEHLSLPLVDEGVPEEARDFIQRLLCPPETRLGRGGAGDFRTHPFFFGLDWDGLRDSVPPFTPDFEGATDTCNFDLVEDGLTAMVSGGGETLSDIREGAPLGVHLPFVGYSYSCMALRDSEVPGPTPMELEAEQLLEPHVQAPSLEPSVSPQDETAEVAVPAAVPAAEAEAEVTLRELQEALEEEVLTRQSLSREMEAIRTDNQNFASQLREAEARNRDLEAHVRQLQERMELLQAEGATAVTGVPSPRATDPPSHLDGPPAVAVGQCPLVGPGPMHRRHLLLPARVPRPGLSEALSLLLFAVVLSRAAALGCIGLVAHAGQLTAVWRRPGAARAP
The test can be described thus: Inhibition of DMPK (unknown origin) at 1 uM relative to control; values are per cent of control.

Test [11] deals with Serine/threonine-protein kinase/endoribonuclease IRE1 (Homo sapiens) (UniProt O75460). The test can be described thus: Inhibition of ERN1 (unknown origin) at 1 uM relative to control; values are per cent of control.
In test [12] the target is Glycogen synthase kinase-3 beta (Homo sapiens) (UniProt P49841). Kind of test: Inhibition of GSK3B (unknown origin) at 1 uM relative to control; values are per cent of control.
Test [13] concerns the target LIM domain kinase 1 (Homo sapiens) (UniProt P53667). Kind of test: Inhibition of LIMK1 (unknown origin) at 1 uM relative to control; values are per cent of control.
The target in test [14] is Dual specificity tyrosine-phosphorylation-regulated kinase 1A (Homo sapiens) (UniProt Q13627). The test can be described thus: Inhibition of DYRK1A (unknown origin) at 1 uM relative to control; values are per cent of control.
Test [15] deals with Mitogen-activated protein kinase kinase kinase 1 (Homo sapiens) (UniProt Q13233). Kind of test: Inhibition of MAP3K1 (unknown origin) at 1 uM relative to control; values are per cent of control.

For orientation: IC50 means the midpoint of a concentration-inhibition curve.

Dual specificity protein kinase CLK4 (Homo sapiens), sequence (Q9HAZ1 whole entry, looked up): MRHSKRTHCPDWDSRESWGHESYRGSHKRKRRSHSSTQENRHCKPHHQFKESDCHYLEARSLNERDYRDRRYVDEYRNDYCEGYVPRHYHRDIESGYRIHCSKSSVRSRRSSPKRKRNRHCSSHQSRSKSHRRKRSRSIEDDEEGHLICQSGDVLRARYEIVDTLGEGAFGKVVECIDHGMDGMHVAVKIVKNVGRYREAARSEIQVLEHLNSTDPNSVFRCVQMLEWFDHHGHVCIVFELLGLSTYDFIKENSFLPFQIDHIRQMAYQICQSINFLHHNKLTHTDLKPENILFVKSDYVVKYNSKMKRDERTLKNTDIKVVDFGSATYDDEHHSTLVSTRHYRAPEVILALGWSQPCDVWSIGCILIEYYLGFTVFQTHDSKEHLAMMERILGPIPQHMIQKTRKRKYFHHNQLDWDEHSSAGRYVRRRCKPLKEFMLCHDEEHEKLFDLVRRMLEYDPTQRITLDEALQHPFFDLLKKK
Rho-associated protein kinase 2 (Homo sapiens), sequence (O75116 whole entry, looked up): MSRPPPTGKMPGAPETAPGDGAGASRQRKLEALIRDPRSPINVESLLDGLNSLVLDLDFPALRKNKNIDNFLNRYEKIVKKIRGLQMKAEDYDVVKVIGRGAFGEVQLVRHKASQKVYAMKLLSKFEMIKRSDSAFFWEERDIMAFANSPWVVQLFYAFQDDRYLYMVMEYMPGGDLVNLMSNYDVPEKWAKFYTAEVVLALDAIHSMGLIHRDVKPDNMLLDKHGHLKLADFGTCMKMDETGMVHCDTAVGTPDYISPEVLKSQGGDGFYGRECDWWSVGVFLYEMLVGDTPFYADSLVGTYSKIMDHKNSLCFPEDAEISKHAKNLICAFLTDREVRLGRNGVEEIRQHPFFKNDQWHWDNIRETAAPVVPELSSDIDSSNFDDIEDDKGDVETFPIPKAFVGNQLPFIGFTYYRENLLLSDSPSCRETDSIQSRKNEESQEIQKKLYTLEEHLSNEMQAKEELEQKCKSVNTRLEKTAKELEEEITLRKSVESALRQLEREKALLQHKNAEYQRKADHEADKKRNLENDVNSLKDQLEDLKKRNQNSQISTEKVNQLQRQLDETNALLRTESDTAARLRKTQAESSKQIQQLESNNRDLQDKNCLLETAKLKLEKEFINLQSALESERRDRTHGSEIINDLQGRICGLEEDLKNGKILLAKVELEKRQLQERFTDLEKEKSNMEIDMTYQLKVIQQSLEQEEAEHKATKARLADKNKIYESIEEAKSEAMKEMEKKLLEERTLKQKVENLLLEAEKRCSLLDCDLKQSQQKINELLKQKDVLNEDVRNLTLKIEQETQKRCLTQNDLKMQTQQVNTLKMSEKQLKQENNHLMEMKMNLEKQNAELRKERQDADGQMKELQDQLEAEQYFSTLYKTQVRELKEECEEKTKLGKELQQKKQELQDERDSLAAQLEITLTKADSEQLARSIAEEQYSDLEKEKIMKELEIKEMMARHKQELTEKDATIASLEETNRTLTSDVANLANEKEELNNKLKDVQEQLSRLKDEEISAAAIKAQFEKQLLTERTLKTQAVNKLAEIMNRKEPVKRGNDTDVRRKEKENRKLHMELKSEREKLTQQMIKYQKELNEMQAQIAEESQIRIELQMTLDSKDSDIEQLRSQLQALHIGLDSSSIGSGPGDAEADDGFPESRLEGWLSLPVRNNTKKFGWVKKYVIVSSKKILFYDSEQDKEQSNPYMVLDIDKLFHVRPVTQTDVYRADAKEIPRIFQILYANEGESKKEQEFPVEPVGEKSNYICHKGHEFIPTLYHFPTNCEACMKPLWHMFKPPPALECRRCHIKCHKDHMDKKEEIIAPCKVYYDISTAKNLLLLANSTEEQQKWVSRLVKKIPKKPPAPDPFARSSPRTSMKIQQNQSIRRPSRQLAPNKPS
Serine/threonine-protein kinase pim-1, sequence (P11309 whole entry, looked up): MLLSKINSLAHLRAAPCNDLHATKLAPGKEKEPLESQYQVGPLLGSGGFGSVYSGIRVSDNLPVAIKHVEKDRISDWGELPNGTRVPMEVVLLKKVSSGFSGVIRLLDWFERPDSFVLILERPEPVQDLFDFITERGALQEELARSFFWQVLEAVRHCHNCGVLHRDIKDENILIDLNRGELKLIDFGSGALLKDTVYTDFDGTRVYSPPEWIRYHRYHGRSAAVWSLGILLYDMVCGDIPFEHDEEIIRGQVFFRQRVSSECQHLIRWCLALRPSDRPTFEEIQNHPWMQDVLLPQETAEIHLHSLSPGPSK
CDC7/DBF4 (Cell division cycle 7-related protein kinase/Activator of S phase kinase), sequence (Q9UBU7 whole entry): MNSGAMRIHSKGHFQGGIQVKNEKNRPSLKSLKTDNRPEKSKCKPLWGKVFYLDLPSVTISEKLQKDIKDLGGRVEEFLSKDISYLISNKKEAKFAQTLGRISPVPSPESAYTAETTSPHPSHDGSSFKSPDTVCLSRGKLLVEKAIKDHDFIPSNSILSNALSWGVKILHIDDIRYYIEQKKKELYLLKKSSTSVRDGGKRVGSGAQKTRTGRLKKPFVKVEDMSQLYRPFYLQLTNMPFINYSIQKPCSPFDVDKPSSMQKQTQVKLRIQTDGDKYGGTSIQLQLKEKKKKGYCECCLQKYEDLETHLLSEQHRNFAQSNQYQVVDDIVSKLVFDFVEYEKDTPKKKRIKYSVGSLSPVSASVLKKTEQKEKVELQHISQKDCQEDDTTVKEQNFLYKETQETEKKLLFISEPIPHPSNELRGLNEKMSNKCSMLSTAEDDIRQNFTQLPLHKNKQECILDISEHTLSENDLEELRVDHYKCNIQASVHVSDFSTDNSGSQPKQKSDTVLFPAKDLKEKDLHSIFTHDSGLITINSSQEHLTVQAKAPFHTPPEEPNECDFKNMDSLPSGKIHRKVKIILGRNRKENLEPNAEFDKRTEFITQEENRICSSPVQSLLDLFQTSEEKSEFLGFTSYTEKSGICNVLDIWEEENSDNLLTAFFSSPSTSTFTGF
CDC7/DBF4 (Cell division cycle 7-related protein kinase/Activator of S phase kinase), sequence (O00311 whole entry): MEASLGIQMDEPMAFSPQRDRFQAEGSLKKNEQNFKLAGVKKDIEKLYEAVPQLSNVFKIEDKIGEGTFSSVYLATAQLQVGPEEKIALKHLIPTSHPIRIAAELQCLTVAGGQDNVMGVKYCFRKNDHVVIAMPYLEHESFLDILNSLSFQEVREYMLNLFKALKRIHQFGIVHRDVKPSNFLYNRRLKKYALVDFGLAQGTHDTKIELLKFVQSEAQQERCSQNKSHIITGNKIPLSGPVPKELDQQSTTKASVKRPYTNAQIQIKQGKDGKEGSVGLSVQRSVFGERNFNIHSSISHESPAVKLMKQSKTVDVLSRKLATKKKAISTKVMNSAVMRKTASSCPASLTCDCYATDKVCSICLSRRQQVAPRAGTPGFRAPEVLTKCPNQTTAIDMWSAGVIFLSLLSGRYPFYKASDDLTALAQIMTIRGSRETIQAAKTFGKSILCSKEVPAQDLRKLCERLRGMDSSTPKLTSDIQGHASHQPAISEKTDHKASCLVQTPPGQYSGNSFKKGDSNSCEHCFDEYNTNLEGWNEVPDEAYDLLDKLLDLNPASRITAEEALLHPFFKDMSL
LIM domain kinase 1 (Homo sapiens), sequence (P53667 whole entry, looked up, the tested form may be a part): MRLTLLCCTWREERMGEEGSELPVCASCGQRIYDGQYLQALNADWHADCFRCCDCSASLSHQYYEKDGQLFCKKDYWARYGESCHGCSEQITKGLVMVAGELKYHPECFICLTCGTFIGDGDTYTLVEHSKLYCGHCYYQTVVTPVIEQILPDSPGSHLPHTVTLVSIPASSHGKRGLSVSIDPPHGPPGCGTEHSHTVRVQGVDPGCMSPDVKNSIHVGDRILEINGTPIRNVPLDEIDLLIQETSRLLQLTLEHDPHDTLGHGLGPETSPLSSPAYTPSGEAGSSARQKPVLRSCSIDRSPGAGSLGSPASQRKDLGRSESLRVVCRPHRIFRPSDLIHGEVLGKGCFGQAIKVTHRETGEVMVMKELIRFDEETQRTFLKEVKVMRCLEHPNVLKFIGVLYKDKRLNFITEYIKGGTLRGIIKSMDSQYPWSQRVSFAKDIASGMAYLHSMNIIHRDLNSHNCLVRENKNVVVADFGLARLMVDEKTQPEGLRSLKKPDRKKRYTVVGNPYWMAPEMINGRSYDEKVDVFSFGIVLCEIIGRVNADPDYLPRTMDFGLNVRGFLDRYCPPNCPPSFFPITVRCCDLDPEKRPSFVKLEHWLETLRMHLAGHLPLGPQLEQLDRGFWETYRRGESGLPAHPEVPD
Tyrosine-protein kinase Lyn (Homo sapiens), sequence (P07948 2-512 limits assumed): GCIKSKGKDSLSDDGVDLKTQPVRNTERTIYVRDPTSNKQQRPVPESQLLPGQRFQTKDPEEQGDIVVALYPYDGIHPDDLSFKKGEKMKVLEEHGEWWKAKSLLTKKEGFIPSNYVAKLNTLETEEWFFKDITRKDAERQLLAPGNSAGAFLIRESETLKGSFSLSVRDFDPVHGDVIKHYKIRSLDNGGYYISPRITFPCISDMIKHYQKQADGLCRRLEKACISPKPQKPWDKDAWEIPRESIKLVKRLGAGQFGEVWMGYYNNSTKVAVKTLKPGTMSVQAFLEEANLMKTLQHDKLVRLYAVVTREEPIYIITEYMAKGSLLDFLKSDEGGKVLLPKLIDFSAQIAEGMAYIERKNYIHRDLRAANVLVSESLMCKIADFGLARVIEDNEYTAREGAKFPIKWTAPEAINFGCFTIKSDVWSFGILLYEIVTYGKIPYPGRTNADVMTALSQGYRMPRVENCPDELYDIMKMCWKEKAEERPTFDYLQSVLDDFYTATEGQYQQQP
Glycogen synthase kinase-3 beta (Homo sapiens), sequence (P49841 whole entry, looked up, the tested form may be a part): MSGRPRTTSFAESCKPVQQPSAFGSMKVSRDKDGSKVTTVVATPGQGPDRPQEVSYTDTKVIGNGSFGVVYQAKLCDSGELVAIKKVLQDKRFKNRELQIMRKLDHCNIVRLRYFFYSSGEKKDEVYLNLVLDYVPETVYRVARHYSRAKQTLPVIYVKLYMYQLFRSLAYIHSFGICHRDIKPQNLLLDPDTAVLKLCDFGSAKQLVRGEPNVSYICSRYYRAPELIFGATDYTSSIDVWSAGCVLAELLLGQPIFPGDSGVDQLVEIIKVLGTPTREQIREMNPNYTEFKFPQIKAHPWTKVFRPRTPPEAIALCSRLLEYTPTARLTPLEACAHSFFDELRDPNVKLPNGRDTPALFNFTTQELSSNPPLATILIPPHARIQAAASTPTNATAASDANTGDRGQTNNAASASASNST

`CCOC(=O)c1sc(-c2ccncc2)nc1O`: the IC50 in [1] worked out at 323 nM. Besides, the residual binding, % of control in [2] stood at 75%; in [3], 92%; in test [4], 65%. In addition, the residual activity turned out to be 92% in test [5]; 100% in test [6]; 80% in test [7]; 100% in test [8]; 92% in test [9]; 88% in test [10]. Besides, the residual activity was found to be 100% in [11]; 100% in test [12]; 100% in test [13]; 100% in test [14]; 85% in [15].

With `NC(=O)c1sc(-c2ccnc(N)n2)nc1-c1ccc(Cl)cc1Cl`, the IC50 in test [1] was 3.77 nM. Moreover, the residual binding, % of control in [2] turned out to be 83%; in test [3] it was 34%; in [4] it was 34%. Moreover, the residual activity in [5] was 75%; in [6], 75%; in test [7] it was 81%; in [8], 100%; in test [9], 0%; in test [10], 100%. The residual activity was 100% in [11]; 6.4% in test [12]; 100% in test [13]; 0.1% in [14]; 97% in test [15].

The compound `COc1ccc(-c2nc(-c3ccnc(N)n3)sc2C(N)=O)c(Cl)c1` displayed an IC50 in [1] of 6.81 nM. Further, the residual binding, % of control in test [2] is 99%; in test [3] it was 27%; in test [4], 49%. Further, the residual activity in test [5] was found to be 76%; in test [6], 78%; in [7], 88%; in test [8] it was 84%; in [9], 0%; in test [10], 50%. Further, the residual activity in [11] amounted to 32%; in [12], 6.8%; in test [13] it was 78%; in test [14] it was 0.2%; in test [15] it was 93%.
